Compounds with a hit are over-represented: about 1.9% of the library has one in this group of screens.
b-catenin transl: modulators of beta-catenin nuclear translocation, primary screen, imaging, HeLa cells, immunofluorescence, high-content; AID 1665, 2009; 190,000 compounds, 0.3% hits; nuclear translocation activity, % at 5 µM;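 active = nuclear translocation activity above 50% at 5 µM, with a well cell count of 50 or more; inconclusive = wells under 50 cells across six images, flagged as toxic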;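 also: per-cell ratio of nuclear to cytoplasmic median beta-catenin stain intensity; plate controls were DMSO negative control for no effect and GSK-3 inhibitor IX positive control for full effect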
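Signal – beta-catenin immunofluorescence imaging with DAPI · Test system – human HeLa cell line · Dosing – 5 µM primary single dose, 0.1% DMSO, 0.02–20 µM confirmation series · Measure – % activation, nuclear-to-cytoplasmic median beta-catenin signal ratio per cell · Incubation – 24 h compound exposure at 37°C, 5% CO2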
Autophagy mod: autophagy modulators in MEF cells, primary screen, imaging, high-content, MEF GFP-LC3 | MEF GFP-LC3 puncta imaging; test concentration mostly 10 µM | calls only at 10 µM (by protocol) | 190,000 compounds, 0.98% hits | AID 463193, 2010;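 active = percentage of spot-positive cells more than 3 SD above its plate mean, without a fluorescence outlier flag or 80% toxicity; inconclusive = no clear call, values can overlap the other calls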;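 also: spot-positive cell cutoff set from DMSO-treated cells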
Insulin prom up: insulin promoter activators in MIN6 cells, imaging, high-content screening, mouse beta cells. MIN6 insulin promoter-GFP reporter; stronger effect = higher value. z-score at 5 µM. 190,000 compounds, 0.3% hits. AID 1625, 2009;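 active = z-score above 3 at 5 µM with at least 500 cells counted in the well; inconclusive = wells under 500 cells, flagged as cytotoxic or low count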
Furin inh: human furin inhibitors, primary screen, biochemical, fluorescence intensity | AID 463115, 2010 | 220,000 compounds, 0.061% hits | P09958 | purified furin, fluorogenic substrate cleavage | inhibition, % at 20 µM or 30 µM; in the data active = inhibition above about 25%
Target sequence (P09958 108-714 limits assumed): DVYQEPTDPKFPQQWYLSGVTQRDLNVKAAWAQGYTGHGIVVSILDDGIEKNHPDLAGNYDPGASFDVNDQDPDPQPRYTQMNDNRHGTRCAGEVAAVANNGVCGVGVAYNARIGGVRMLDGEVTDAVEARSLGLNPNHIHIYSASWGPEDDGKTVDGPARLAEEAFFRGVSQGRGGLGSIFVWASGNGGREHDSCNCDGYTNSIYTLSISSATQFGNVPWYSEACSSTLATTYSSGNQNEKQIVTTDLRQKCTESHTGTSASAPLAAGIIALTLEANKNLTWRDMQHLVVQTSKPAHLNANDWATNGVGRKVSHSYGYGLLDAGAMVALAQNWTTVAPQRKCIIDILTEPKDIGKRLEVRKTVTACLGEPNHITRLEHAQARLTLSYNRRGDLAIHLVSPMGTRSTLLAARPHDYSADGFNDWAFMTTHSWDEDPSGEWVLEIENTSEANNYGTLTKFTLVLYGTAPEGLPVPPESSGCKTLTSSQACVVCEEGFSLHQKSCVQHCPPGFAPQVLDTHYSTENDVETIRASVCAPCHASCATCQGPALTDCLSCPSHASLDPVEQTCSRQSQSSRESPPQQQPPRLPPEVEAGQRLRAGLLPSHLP
HSV replic up: enhancers of HSV replication in host cells, fold increase, host cell viability; HSV replication augmentation in cells; maximum fold increase; 220,000 compounds, 0.005% hits; AID 1956, 2009; in the data active = maximum fold increase above about 1.5; inconclusive = no clear call, values can overlap the other calls; tested in PC3 cells
MT stabilizer: microtubule stabilizers in HeLa cells, primary screen, imaging, high-content imaging. HeLa tubulin immunostaining HCS, 24 h; share of cells brighter than vehicle mean+2SD. % tubulin-high responders, % at 10 µM. 200,000 compounds, 0.83% hits. AID 2205, 2009;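 active = plate Z-score above 3 for both tubulin-high and condensed-nucleus cell shares, with cell loss under 80%, at 10 µM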;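 also: anti alpha tubulin signal scored within the nucleus-defined area of each cell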
Starred values were filed as active, the others as inactive; i = inactive; ? = inconclusive; · = not tested or not shown; + = active, no number.

SMILES	b-catenin transl	Autophagy mod	Insulin prom up	Furin inh	HSV replic up	MT stabilizer
CN(C)CCN(C(=O)/C=C/c1cccs1)c1nc2c(F)cc(F)cc2s1	·	i	0.32	8	i	21*
CCOC(=O)c1ccccc1NS(=O)(=O)c1ccc(C)cc1	·	i	-0.1	-13	i	26*
Cc1cc(C(=O)N2CCN(c3cccc(Cl)c3)CC2)c(C)o1	·	i	-0.28	-20	i	60*
Cc1ccc(-n2nnnc2SCc2nc3sc(C)c(C)c3c(=O)[nH]2)cc1	3	+	1.1	-11	i	2
Cc1cc(C)nc(N/N=C/C2=C(N3CCOCC3)C(=C/c3ccccc3)/CC2)n1	·	i	-0.73	-12	i	3
COc1ccc(/C=N/NC(N)=S)cc1OC(=O)c1ccccc1	0	i	-0.05	-6	i	38*
O=C(NCCc1c[nH]c2ccccc12)OCCSS(=O)(=O)O	-1	i	0.18	-25	i	4
Cc1cc(C(=O)N/N=C/c2ccco2)c2ccccc2n1	-5	i	-0.4	2	i	7
CCOc1ncccc1C(=O)OCc1ccc(C(=O)OC)cc1	68*	i	0.52	-10	i	18*
O=C(CCCN=C1NS(=O)(=O)c2ccccc21)OCc1cc([N+](=O)[O-])cc2c1OCOC2	-2	+	-0.66	-18	i	5
COc1ccc(C2/C=C\CN(C(=O)NC(C)C)CC(=O)N2Cc2ccc(F)cc2)cc1 (centres undefined)	-1	·	·	-27	i	·
C=CCNC(=O)C1CC2Cn3c(nc4cc5ccccc5cc43)C2N1C (centres undefined)	-3	·	4.4*	-1	i	·
Cc1ccc(NC(=O)CSc2nc(-c3ccco3)cc(C(F)(F)F)n2)cc1C	28	i	·	-10	i	49*
COC(=O)c1ccc2c(=O)n(CC3CCCO3)c(SCC(=O)Nc3ccccc3Cl)nc2c1 (centres undefined)	·	i	-0.95	-14	i	3
COC(=O)CSC1=C(C#N)C(c2ccsc2)CC(=O)N1 (centres undefined)	0	i	0.31	-12	i	45*
Cc1ccc2c(c1)N(CC(=O)N1CCc3ccccc3C1)C(=O)CO2	0	i	-0.03	-35	i	4
N#C/C(=C/c1ccc(-c2ccccc2)o1)c1nc(-c2cccs2)cs1	-2	+	·	-24	?	4
CN1C2C=C3C(C#N)=C(N)C(C#N)(C#N)[C@H](c4c(F)cccc4F)[C@H]3C1CC2 (some centres undefined)	1	i	0.04	-24	i	4
O=C(Cc1csc(N2CCOCC2)n1)N/N=C/c1ccccc1C(=O)O	-5	·	0.22	-1	i	·
CCOP(=O)(OCC)C(NC(=O)Nc1ccc(C)cc1)C(N)=O (centres undefined)	-2	·	-0.48	-18	i	·
CC(=O)N(Cc1ccc(Br)cc1)c1cccc(C)c1C	52*	i	-0.24	-19	i	16
CCc1ccc2nc(Nc3ccc(OC)cc3OC)c(C#N)cc2c1	-1	i	·	-4	i	3
COc1cc(/C=N/Nc2nc(Nc3ccc(C)cc3)nc(-n3nc(C)cc3C)n2)cc(OC)c1OC	-3	i	?	-25	i	4
COc1ccc(C2=NNC(c3cccnc3)=Nc3ccc(OC)cc32)cc1	0	i	-0.71	1	i	13*
N=C1S/C(=C\c2ccc(-c3cccc(Cl)c3)o2)C(=O)N1c1nccs1	2	+	2.1	-1	i	4
COc1cc(S(=O)(=O)Nc2cc(C)cc(C)c2)ccc1F	·	i	0.6	3	i	12*
COc1cc(N2CCCC2)c(OC)cc1/C=C(/C#N)c1cccc(F)c1	5	+	·	2	?	9
